Broadly, the inhibition is the percentage by which the read-out fell short of the control. Higher therefore signals strong suppression. The pIC50 is −log10 of the IC50, conventionally taken in molar units. Low readings indicate a large IC50, high ones a small IC50.

pIC50: −log10 of the molar value. Where only a bound is given, the exact number is not on record here.

Drawing on ChEMBL document CHEMBL3108713, “Identification of ML251, a Potent Inhibitor of T. brucei and T. cruzi Phosphofructokinase” (ACS Med Chem Lett, 2014), this text covers inhibition and IC50 for 36 compounds.

Assay [1] has as its target T1, ATP-dependent 6-phosphofructokinase (Trypanosoma cruzi) (UniProt Q4E657).
T1 sequence (whole entry): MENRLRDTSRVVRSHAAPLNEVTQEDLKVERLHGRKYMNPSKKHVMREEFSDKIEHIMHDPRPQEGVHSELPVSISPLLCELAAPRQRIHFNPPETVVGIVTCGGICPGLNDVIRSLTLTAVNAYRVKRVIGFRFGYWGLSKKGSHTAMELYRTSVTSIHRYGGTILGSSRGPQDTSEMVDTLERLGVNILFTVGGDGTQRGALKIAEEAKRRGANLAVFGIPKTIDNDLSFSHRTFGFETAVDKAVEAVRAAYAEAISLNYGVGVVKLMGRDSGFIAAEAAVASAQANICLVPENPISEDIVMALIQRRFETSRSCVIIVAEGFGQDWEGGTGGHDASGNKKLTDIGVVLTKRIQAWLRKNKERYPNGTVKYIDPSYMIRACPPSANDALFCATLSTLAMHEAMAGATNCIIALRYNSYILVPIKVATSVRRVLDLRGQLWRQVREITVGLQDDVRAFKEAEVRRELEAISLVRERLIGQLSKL
In words: Inhibition of Trypanosoma cruzi PFK at 57 uM. The method in brief: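 PFK activity is measured by coupling ADP production to ADP-Glo luciferase luminescence at end point. Percent inhibition is recorded at 57 μM, the highest concentration of the dose series, with at least 3 separate experiments averaged.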

Assay [2] deals with T2, ATP-dependent 6-phosphofructokinase (Trypanosoma brucei, UniProt O15648).
T2 sequence (O15648 whole entry): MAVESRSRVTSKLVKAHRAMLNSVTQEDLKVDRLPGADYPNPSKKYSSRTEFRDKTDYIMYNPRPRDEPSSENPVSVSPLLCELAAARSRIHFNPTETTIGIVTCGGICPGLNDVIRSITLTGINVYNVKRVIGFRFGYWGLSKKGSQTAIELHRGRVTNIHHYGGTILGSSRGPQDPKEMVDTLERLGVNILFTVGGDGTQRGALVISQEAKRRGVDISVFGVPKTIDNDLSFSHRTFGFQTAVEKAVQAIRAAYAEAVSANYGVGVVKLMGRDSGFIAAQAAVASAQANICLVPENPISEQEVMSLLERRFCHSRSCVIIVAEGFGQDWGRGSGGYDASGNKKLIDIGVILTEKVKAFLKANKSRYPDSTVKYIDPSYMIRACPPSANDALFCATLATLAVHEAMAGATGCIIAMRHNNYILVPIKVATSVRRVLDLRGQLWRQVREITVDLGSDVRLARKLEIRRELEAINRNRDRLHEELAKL
Put plainly: Inhibition of Trypanosoma brucei PFK-mediated ADP production using ATP/fructose-6-phosphate as substrate by luciferase based luminescence assay. The method in brief:
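Recombinant enzyme; ADP formed by PFK detected with modified luciferase (ADP-Glo) luminescent end-point in 1536-well format.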

In assay [3] the target is T3, ATP-dependent 6-phosphofructokinase (Trypanosoma cruzi, UniProt Q4E657).
T3 sequence (Q4E657 whole entry): T1 sequence (whole entry)
In words: Inhibition of Trypanosoma cruzi PFK.

The target of assay [4] is T4, ATP-dependent 6-phosphofructokinase (Trypanosoma brucei) (UniProt O15648).
T4 sequence (whole entry): T2 sequence (O15648 whole entry)
Put plainly: Inhibition of Trypanosoma brucei PFK-mediated ADP production using ATP/fructose-6-phosphate as substrate at 57 uM by luciferase based luminescence assay. The gist of the method: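 Recombinant T. brucei PFK; ADP formed by the enzyme is converted to a luminescent signal by a modified luciferase ADP-Glo detection, read at end point.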

For the compound `Cc1cc(NS(=O)(=O)CCNC(=O)Cc2ccc(Cl)c(Cl)c2)no1`, the inhibition in assay [1] and in assay [4] was over 80% throughout. In addition, the pIC50 in assay [2] is 4.49; in assay [3], 4.79.
Regarding `CCOC(=O)c1cccc(NS(=O)(=O)c2ccc(NC(=O)Cc3ccc(Cl)c(Cl)c3)cc2)c1`, the pIC50 in assay [2] and in assay [3] was under 4.24 each time.
Regarding `COc1ccc(CC(=O)Nc2ccc(S(=O)(=O)Nc3cc(C)on3)cc2)cc1OC`, the pIC50 in assay [2] and in assay [3] was under 4.24 throughout.
For the compound `Cc1cc(NS(=O)(=O)c2ccc(NC(=O)Cc3ccc(F)c(Cl)c3)cc2)no1`, the inhibition in assay [1] and in assay [4] was over 80% each time. The pIC50 in assay [2] was 6.14; in assay [3], 6.34.
As to `Cc1cc(NS(=O)(=O)c2ccc(NC(=O)Cc3ccc(Cl)c(Cl)c3)cc2)n(C)n1`, the inhibition in assay [1] and in assay [4] was over 80% in each case. The figures for the pIC50 in assay [2] and in assay [3] were 5.64 and 5.94, respectively.
With `Cc1cc(NS(=O)(=O)c2ccc(NC(=O)Cc3ccc(Cl)cc3Cl)cc2)no1`, the inhibition in assay [1] and in assay [4] was over 80% each time. The pIC50 in assay [2] is 5.34; in assay [3], 4.84.
For `O=C(Cc1ccc(Cl)c(Cl)c1)Nc1ccc(S(=O)(=O)Nc2nncs2)cc1`, the inhibition in assay [1] and in assay [4] was over 80% in each case. Besides, the negative logarithm of the IC50 (pIC50) is 6.95 in assay [2] and 7.28 in assay [3].
Take `O=C(Cc1ccc(Cl)c(Cl)c1)Nc1ccc(S(=O)(=O)Nc2ccccc2)cc1`: the inhibition in assay [1] and in assay [4] was over 80% in each case. In addition, the pIC50 in assay [2] and in assay [3] was 4.79 in each case.
Consider `O=C(Cc1ccc(Cl)c(Cl)c1)Nc1ccc(S(=O)(=O)Nc2cccc(O)c2)cc1`, for which the inhibition in assay [1] and in assay [4] was over 80% in each case. Moreover, the pIC50 was 5.84 in assay [2] and 5.79 in assay [3].
Take `O=C(Cc1ccc(F)c(Cl)c1)Nc1ccc(S(=O)(=O)Nc2nccs2)cc1`: the inhibition in assay [1] and in assay [4] was over 80% each time. The results for the pIC50 in assay [2] and in assay [3] were 7.62 and 6.92, respectively.
As to `Cc1cc(N(C)S(=O)(=O)c2ccc(NC(=O)Cc3ccc(Cl)c(Cl)c3)cc2)no1`, the inhibition in assay [1] and in assay [4] was over 80% each time. For the same compound, the pIC50 is 5.54 in assay [2] and 5.69 in assay [3].
For `Cc1cc(NS(=O)(=O)C2CCN(C(=O)Cc3ccc(Cl)c(Cl)c3)CC2)no1`, the inhibition in assay [1] and in assay [4] was over 80% each time. Also, the pIC50 in assay [2] was 4.48; in assay [3], 4.89.
As to `O=C(Cc1ccc(Cl)c(Cl)c1)Nc1ccc(S(=O)(=O)O)cc1`, the inhibition in assay [1] and in assay [4] was over 80% throughout. For the same compound, the figures for the pIC50 in assay [2] and in assay [3] were 6.19 and 6.34, respectively.
`Cc1cc(NS(=O)(=O)c2ccc(NC(=O)Cc3ccc4ccccc4c3)cc2)no1`: the inhibition in assay [1] and in assay [4] was over 80% in each case. The values for the pIC50 in assay [2] and in assay [3] were 5.19 and 5.74, respectively.
As for `Cc1cc(NC(=O)c2ccc(NC(=O)Cc3ccc(Cl)c(Cl)c3)cc2)no1`, the pIC50 in assay [2] and in assay [3] was under 4.24 each time.
Take `O=C(Cc1ccc(Cl)c(Cl)c1)Nc1ccc(S(=O)(=O)Nc2ccc(C(=O)O)cc2)cc1`: the inhibition in assay [1] and in assay [4] was over 80% throughout. Also, the pIC50 was 6.80 in assay [2] and 6.54 in assay [3].
`Cc1cc(NS(=O)(=O)c2ccc(NC(=O)CCc3ccc(Cl)c(Cl)c3)cc2)no1`: the inhibition in assay [1] and in assay [4] was over 80% each time. The pIC50 in assay [2] was 5.29; in assay [3] it was 5.19.
`COc1ccc(CC(=O)Nc2ccc(S(=O)(=O)Nc3cc(C)on3)cc2)cc1C`: the inhibition in assay [1] is over 80%. Further, the negative-log IC50 (pIC50) was under 4.24 in assay [2] and 4.69 in assay [3].
Regarding `Cc1cc(NS(=O)(=O)c2ccc(NC(=O)Cc3ccc(Cl)cc3)cc2)no1`, the inhibition in assay [1] and in assay [4] was over 80% throughout. The pIC50 is 5.74 in assay [2] and 5.84 in assay [3].
`Cc1cc(NS(=O)(=O)c2ccc(C(=O)NCc3ccc(Cl)c(Cl)c3)cc2)no1`: the inhibition in assay [1] and in assay [4] was over 80% each time. Moreover, the pIC50 in assay [2] is 5.29; in assay [3], 5.54.
As for `Cc1cc(NS(=O)(=O)c2ccc(NC(=O)C(C)(C)c3ccc(Cl)c(Cl)c3)cc2)no1`, the inhibition in assay [1] and in assay [4] was over 80% each time. Moreover, the pIC50 in assay [2] and in assay [3] was 4.44 throughout.
Regarding `Cc1cc(NS(=O)(=O)Cc2ccc(NC(=O)Cc3ccc(Cl)c(Cl)c3)cc2)no1`, the inhibition in assay [1] and in assay [4] was over 80% in each case. For the same compound, the values for the pIC50 in assay [2] and in assay [3] were 5.59 and 5.49, respectively.
As for `Cc1cc(NS(=O)(=O)c2ccc(NC(=O)Cc3ccc(C)c(C)c3)cc2)no1`, the inhibition in assay [1] and in assay [4] was over 80% throughout. Besides, the negative logarithm of the IC50 (pIC50) was 4.74 in assay [2] and 5.19 in assay [3].
Take `Cc1cc(NS(=O)(=O)c2ccc(NC(=O)Cc3ccc(Cl)c(F)c3)cc2)no1`: the inhibition in assay [1] and in assay [4] was over 80% throughout. Besides, the negative-log IC50 (pIC50) in assay [2] is 6.15; in assay [3] it was 6.19.
As to `O=C(Cc1ccc(Cl)c(Cl)c1)Nc1ccc(S(=O)(=O)Nc2nccs2)cc1`, the inhibition in assay [1] and in assay [4] was over 80% throughout. The negative logarithm of the IC50 (pIC50) in assay [2] was 7.10; in assay [3] it was 7.39.
In the case of `CN(C)c1cccc(NS(=O)(=O)c2ccc(NC(=O)Cc3ccc(Cl)c(Cl)c3)cc2)c1`, the inhibition in assay [1] and in assay [4] was over 80% in each case. Besides, the figures for the negative-log IC50 (pIC50) in assay [2] and in assay [3] were 5.24 and 4.94, respectively.
With `Cc1cc(NS(=O)(=O)c2ccc(NCCc3ccc(Cl)c(Cl)c3)cc2)no1`, the inhibition in assay [1] and in assay [4] was over 80% in each case. Further, the negative logarithm of the IC50 (pIC50) is 5.22 in assay [2] and 4.79 in assay [3].
Regarding `Cc1ccc(C(=O)Nc2ccc(S(=O)(=O)O)c3cc(S(=O)(=O)O)cc(S(=O)(=O)O)c23)cc1NC(=O)c1cccc(NC(=O)Nc2cccc(C(=O)Nc3cc(C(=O)Nc4ccc(S(=O)(=O)O)c5cc(S(=O)(=O)O)cc(S(=O)(=O)O)c45)ccc3C)c2)c1` [SURAMIN], in assay [2], the pIC50 was 5.52.
Take `Cc1cc(NS(=O)(=O)c2ccc(NC(=O)Cc3ccccc3)cc2)no1`: the inhibition in assay [1] and in assay [4] was over 80% each time. Besides, the figures for the pIC50 in assay [2] and in assay [3] were 4.44 and 4.69, respectively.
For the compound `Cc1cc(NS(=O)(=O)c2ccc(NS(=O)(=O)Cc3ccc(Cl)c(Cl)c3)cc2)no1`, the pIC50 in assay [2] is 4.43; in assay [3], under 4.24. The inhibition in assay [4] is over 80%.
Regarding `O=C(Cc1ccc(Cl)c(Cl)c1)Nc1ccc(S(=O)(=O)Nc2cncnc2)cc1`, the inhibition in assay [1] and in assay [4] was over 80% in each case. Further, the figures for the pIC50 in assay [2] and in assay [3] were 6.09 and 6.14, respectively.
For `Cc1cc(NS(=O)(=O)c2ccc(NC(=O)c3ccc(Cl)c(Cl)c3)cc2)no1`, the inhibition in assay [1] and in assay [4] was over 80% in each case. Also, the results for the pIC50 in assay [2] and in assay [3] were 4.84 and 4.69, respectively.
For the compound `Cc1cc(NS(=O)(=O)c2ccc(N(C)C(=O)Cc3ccc(Cl)c(Cl)c3)cc2)no1`, the inhibition in assay [1] and in assay [4] was over 80% throughout. In addition, the pIC50 in assay [2] was 5.19; in assay [3] it was 5.89.
`Cc1cc(NC(=O)c2csc(NC(=O)Cc3ccc(Cl)c(Cl)c3)n2)no1`: the pIC50 in assay [2] and in assay [3] was under 4.24 each time.
Take `Cc1cc(NS(=O)(=O)c2ccc(NC(=O)Cc3ccc(C)c(F)c3)cc2)no1`: the inhibition in assay [1] and in assay [4] was over 80% in each case. Also, the figures for the negative-log IC50 (pIC50) in assay [2] and in assay [3] were 5.24 and 5.34, respectively.
Regarding `Cc1cc(NS(=O)(=O)c2ccc(NC(=O)Cc3ccc(Cl)c(C(F)(F)F)c3)cc2)no1`, the inhibition in assay [1] and in assay [4] was over 80% each time. Besides, the pIC50 in assay [2] was 6.17; in assay [3] it was 6.04.
